In ChEMBL document CHEMBL1671655, “Anidulafungin is fungicidal and exerts a variety of postantifungal effects against Candida albicans, C. glabrata, C. parapsilosis, and C. krusei isolates” (2009):
Activity calls are given as the source filed them. The calls are words filed in the database; no cut-off is given here. Starred links: 1 amine or outer side, 2 acyl side, 3 side chain; linkers in the order of their positions; H or OH if unused. Positions of bridges follow the written chain, without caps; N, C: chain ends. Non-standard residues stand in square brackets, D forms with d. Residues, ends and D or L forms follow the SMILES beside them. *: point of attachment. pTerphenylCO(4''-OnC5H11) = CCCCCOc1ccc(-c2ccc(-c3ccc(C(=O)*)cc3)cc2)cc1; Orn(4R-OH,5R-OH) = O=C([C@H](C[C@@H](O)[C@@H](O)N[*:3])N[*:1])[*:2]; hTyr(3S-OH,4S-OH) = N[C@H](C(=O)O)[C@H](O)[C@@H](O)c1ccc(O)cc1; Pro(3S-OH,4S-Me) = C[C@H]1CN[C@H](C(=O)O)[C@H]1O; Hyp = O=C(O)[C@@H]1C[C@@H](O)CN1

Columns and labels:
Candida albicans [1] = assay: Fungicidal activity against Candida albicans isolate S assessed as log reduction in bacterial count at 16 times MIC after drug exposure for 1 hr followed by washout measured after 48 hrs in the absence of drug by PAFE study; assay type: functional
Method in brief: (§1)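 Starting inoculum ~1 x 10^5 to 5 x 10^5 CFU/ml in MOPS-buffered RPMI 1640 (pH 7.0) with drug at multiples of the CLSI M27-A3 MIC. After 1 h at 35°C, cells washed and centrifuged three times at 1,400 x g for 10 min, then resuspended in warm drug-free RPMI. Shaken at 35°C and plated on SDA at 0–48 h; CFU counted after 48 h. Run twice per isolate; means.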

Nakaseomyces glabratus [2] = assay: Fungicidal activity against Candida glabrata isolate 1 assessed as log reduction in bacterial count at MIC after drug exposure for 1 hr followed by washout measured after 48 hrs in the absence of drug by PAFE study; assay type: functional; method in brief: as §1
Candida albicans [3] = assay: Antifungal activity against Candida albicans isolate 1 assessed as cell wall damage at MIC by Transmission electron microscopy; assay type: functional, organism-based
Method in brief: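 Cells recovered 8 h after a 1-h drug exposure were grown on SDA for 24 h at 35°C. Colonies fixed at 4°C in 0.1 M cacodylate (pH 7.2) with 2% glutaraldehyde and 2% paraformaldehyde, ethanol-dehydrated and embedded in Lowicryl K4M. Thin sections examined by transmission EM.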

Candida parapsilosis [4] = assay: Increase in susceptibility to calcofluor white in Candida parapsilosis isolate 1 assessed as cell wall damage at MIC after 1 hr relative to control; assay type: functional, organism-based
Method in brief: (§2)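 Candida given a 1-h anidulafungin pulse in MOPS-buffered RPMI 1640 (pH 7.0) at 35°C, washed three times by centrifugation, and regrown drug-free. Cells collected 8 h later, grown in YPD with 1% glucose to exponential phase, and set to OD599 0.1. Undiluted culture and 10-fold dilutions (4 µl) spotted on YPD plates with calcofluor white, then 30°C for 72 h. Triplicate; compared with no-drug cells.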

Candida parapsilosis [5] = assay: Inhibition of Candida parapsilosis isolate A adherence to human buccal epithelial cells at 4 times MIC after 1 hr by adherence assay relative to control; assay type: functional, Epithelial cell
Method in brief: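 Candida collected 8 h after a 1-h 4x MIC pulse and washout were grown on SDA for 24 h at 35°C. Buccal epithelial cells were pooled from three donors and washed in PBS. Cells (1 x 10^5/ml) were mixed 1:1 by volume with Candida (1 x 10^6/ml) and shaken 1 h at 37°C. Mixtures were filtered, washed, and Gram-stained, and Candida were counted per 100 epithelial cells. Run in duplicate on ≥2 occasions; Student's t test against unexposed controls.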

Candida parapsilosis [6] = assay: Increase in susceptibility to calcofluor white in Candida parapsilosis isolate 1 assessed as cell wall damage at 4 times MIC after 1 hr relative to control; assay type: functional, organism-based; method in brief: as §2
Candida parapsilosis [7] = assay: Antifungal activity against Candida parapsilosis isolate A assessed as time period for bacterial growth inhibition at 16 times MIC after 1 hr drug exposure; assay type: functional
Method in brief: (§3)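 Inoculum of about 1 x 10^5 to 5 x 10^5 CFU/ml in MOPS-buffered RPMI (pH 7.0), shaken at 35°C and exposed to drug for 1 h. Cells then washed and centrifuged three times and resuspended in drug-free warm RPMI. Samples plated on SDA at 0, 2, 4, 8, 12, 24 and 48 h, with CFU counted after 48 h at 35°C. Run twice per isolate; values are means.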

Candida parapsilosis [8] = assay: Fungicidal activity against Candida parapsilosis isolate A assessed as log reduction in bacterial count at 4 times MIC after drug exposure for 1 hr followed by washout measured after 48 hrs in the absence of drug by PAFE study; assay type: functional; conditions: Lodderomyces parapsilosis
Method in brief: (§4)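 Inoculum about 1 x 10^5 to 5 x 10^5 CFU/ml in RPMI 1640 (MOPS, pH 7.0) with drug, shaken at 35°C for 1 h. Cells were then washed and centrifuged at 1,400 x g for 10 min (3 cycles) and resuspended in warm drug-free RPMI. Samples plated on SDA at 0, 2, 4, 8, 12, 24 and 48 h; CFU counted after 48 h at 35°C. Run twice per isolate; means.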

Candida parapsilosis [9] = assay: Fungicidal activity against Candida parapsilosis isolate 1 assessed as log reduction in bacterial count at 4 times MIC after 48 hrs by time-kill analysis; assay type: functional; conditions: Lodderomyces parapsilosis, isolate 1, 48 h
Method in brief: (§5)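 Isolates subcultured twice on SDA, suspended to 0.5 McFarland, giving ~1 x 10^5 to 5 x 10^5 CFU/ml in MOPS-buffered RPMI 1640 (pH 7.0) with or without drug at multiples of MIC (MIC by CLSI M27-A3). Tubes shaken at 35°C with continuous drug. Sampled at 0–48 h, diluted 10-fold and plated on SDA; CFU counted after 48 h at 35°C. Run twice per isolate; means.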

Nakaseomyces glabratus [10] = assay: Increase in susceptibility to calcofluor white in Candida glabrata isolate 1 assessed as cell wall damage at 4 times MIC after 1 hr relative to control; assay type: functional, organism-based
Method in brief: (§6)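 Cells recovered 8 h after a 1-h drug exposure were grown to exponential phase in YPD with 1% glucose and adjusted to OD599 0.1. Undiluted and 10-fold serially diluted cultures were spotted onto YPD plates containing calcofluor white, then incubated at 30°C for 72 h. Growth compared with no-drug control cells; triplicate.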

Nakaseomyces glabratus [11] = assay: Increase in susceptibility to SDS in Candida glabrata isolate 3 assessed as cell wall damage at 16 times MIC after 1 hr relative to control; assay type: functional, organism-based
Method in brief: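 Cells recovered 8 h after a 1-h drug exposure were grown in YPD with 1% glucose to exponential phase and adjusted to OD599 0.1. Undiluted culture and 10-fold serial dilutions were spotted onto YPD plates containing SDS (0.01 to 0.04%), then incubated 72 h at 30°C. Growth compared with unexposed control cells; triplicate.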

Pichia kudriavzevii [12] = assay: Fungicidal activity against Candida krusei isolate 1 assessed as log reduction in bacterial count at MIC after 48 hrs by time-kill analysis; assay type: functional; conditions: isolate 1, 48 h; method in brief: as §5
Candida parapsilosis [13] = assay: Increase in susceptibility to calcofluor white in Candida parapsilosis isolate A assessed as cell wall damage at MIC after 1 hr relative to control; assay type: functional, organism-based; method in brief: as §2
Nakaseomyces glabratus [14] = assay: Antifungal activity against Candida glabrata isolate 3 assessed as time period for bacterial growth inhibition at 16 times MIC after 1 hr drug exposure; assay type: functional; method in brief: as §3
Candida albicans [15] = assay: Fungicidal activity against Candida albicans isolate 2 assessed as log reduction in bacterial count at 16 times MIC after 48 hrs by time-kill analysis; assay type: functional; conditions: isolate 2, 48 h; method in brief: as §5
Candida albicans [16] = assay: Increase in susceptibility to calcofluor white in Candida albicans isolate 1 assessed as cell wall damage at MIC after 1 hr relative to control; assay type: functional, organism-based; method in brief: as §6
Candida parapsilosis [17] = assay: Fungicidal activity against Candida parapsilosis isolate 1 assessed as log reduction in bacterial count at 4 times MIC after drug exposure for 1 hr followed by washout measured after 48 hrs in the absence of drug by PAFE study; assay type: functional; conditions: Lodderomyces parapsilosis; method in brief: as §4
Nakaseomyces glabratus [18] = assay: Fungicidal activity against Candida glabrata isolate 1 assessed as log reduction in bacterial count at 4 times MIC after 48 hrs by time-kill analysis; assay type: functional; conditions: isolate 1, 48 h; method in brief: as §5
Pichia kudriavzevii [19] = assay: Increase in susceptibility to calcofluor white in Candida krusei isolate ATCC 6258 assessed as cell wall damage at 4 times MIC after 1 hr relative to control; assay type: functional, organism-based; method in brief: as §6
Nakaseomyces glabratus [20] = assay: Antifungal activity against Candida glabrata isolate 3 assessed as time period for bacterial growth inhibition at 4 times MIC after 1 hr drug exposure; assay type: functional; method in brief: as §3
Candida parapsilosis [21] = assay: Antifungal activity against Candida parapsilosis isolate 1 assessed as time period for bacterial growth inhibition at 4 times MIC after 1 hr drug exposure; assay type: functional; method in brief: as §3

CCCCCOc1ccc(-c2ccc(-c3ccc(C(=O)N[C@H]4C[C@@H](O)[C@@H](O)NC(=O)[C@@H]5[C@@H](O)[C@@H](C)CN5C(=O)[C@H]([C@@H](C)O)NC(=O)[C@H]([C@H](O)[C@@H](O)c5ccc(O)cc5)NC(=O)[C@@H]5C[C@@H](O)CN5C(=O)[C@H]([C@@H](C)O)NC4=O)cc3)cc2)cc1 [ANIDULAFUNGIN] ({pTerphenylCO(4''-OnC5H11)}-[Orn(4R-OH,5R-OH)]T[Hyp][hTyr(3S-OH,4S-OH)]T[Pro(3S-OH,4S-Me)]; lactam 1-C)
log reduction (Candida albicans [1]): 2.52 log CFU/ml | log reduction (Nakaseomyces glabratus [2]): 0.89 | Activity (Candida albicans [3]): Active | Activity (Candida parapsilosis [4]): Active | inhibition (INH) (Candida parapsilosis [5]): 69% | Activity (Candida parapsilosis [6]): Active | Time (Candida parapsilosis [7]): 8 h | log reduction (Candida parapsilosis [8]): 2.54 | log reduction (Candida parapsilosis [9]): 3.07 log CFU/ml | Activity (Nakaseomyces glabratus [10]): Active | Activity (Nakaseomyces glabratus [11]): Active | log reduction (Pichia kudriavzevii [12]): 1.74 log CFU/ml | Activity (Candida parapsilosis [13]): Active | Time (Nakaseomyces glabratus [14]): 8 h | log reduction (Candida albicans [15]): 2.86 log CFU/ml | Activity (Candida albicans [16]): Active | log reduction (Candida parapsilosis [17]): 2.46 | log reduction (Nakaseomyces glabratus [18]): 2.77 log CFU/ml | Activity (Pichia kudriavzevii [19]): Active | Time (Nakaseomyces glabratus [20]): 8 h | Time (Candida parapsilosis [21]): 8 h
